Experimental data: ChEMBL document CHEMBL4673384, “Studying Histone Deacetylase Inhibition and Apoptosis Induction of Psammaplin A Monomers with Modified Thiol Group” (ACS Med Chem Lett, 2021)
Active and inactive are the calls of the source. The rule behind the calls is not given here.

Tests used:
[1] = target: Histone deacetylase 3 (Homo sapiens) (UniProt O15379); assay: Inhibition of HDAC3 in human HL-60 cells assessed as increase in Ac-H3 level at 0.5 to 8 uM incubated for 24 hrs by Western blot analysis; type: cell-based; details: dose 0.5-8 µM
Method in brief: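 Compound given to HL-60 cells for 24 h at the stated concentrations, then lysed. Acetyl-histone H3 and acetyl-α-tubulin levels were read by Western blot, with total H3, α-tubulin or β-actin as references.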

[2] = Toxicity in mouse LL/2 cells inoculated C57BL/6J mouse assessed as effect on body weight by measuring end body weight at 25 mg/kg, ip administered for 12 days and measured for every 2 days (reference value: 18.1 +/- 0.2 g); type: organism-based; details: in vivo, 288 h, time 12 day
[3] = Toxicity in mouse LL/2 cells inoculated C57BL/6J mouse assessed as effect on body weight by measuring initial body weight at 25 mg/kg, ip administered for 12 days measured for every 2 days (reference value: 18.4 +/- 0.4 g); type: organism-based; details: in vivo, 288 h, time 12 day
[4] = Antitumor activity against mouse LL/2 cells inoculated in C57BL/6J mouse assessed as tumor growth inhibition at 25 mg/kg, ip administered for 12 days; type: functional, Lewis lung carcinoma; set-up: scale not given: the % may be the effect or the level left; details: time 12 day
[5] = Antitumor activity against mouse LL/2 cells inoculated in C57BL/6J mouse assessed as reduction of tumor weight at 25 mg/kg, ip administered for 12 days measured at day 14 (reference value: 0.98 +/- 0.07 g); type: functional, Lewis lung carcinoma; details: time 12 day
[6] = Antiproliferative activity against mouse LL/2 cells assessed as cell growth inhibition incubated for 96 hrs by MTT assay; type: functional, Lewis lung carcinoma
HCT-116 = assay: Antiproliferative activity against human HCT-116 cells assessed as cell growth inhibition incubated for 96 hrs by MTT assay; type: functional
A549 = assay: Antiproliferative activity against human A549 cells assessed as cell growth inhibition incubated for 96 hrs by MTT assay; type: functional
MCF7 = assay: Antiproliferative activity against human MCF7 cells assessed as cell growth inhibition incubated for 96 hrs by MTT assay; type: functional
HL-60 [7] = assay: Induction of apoptosis in human HL-60 cells assessed as late apoptotic cells at 4 uM incubated for 24 hrs by propidium iodide and annexin-V FITC staining based FACS analysis (reference value: 4.2 %); type: functional
HL-60 [8] = assay: Induction of apoptosis in human HL-60 cells assessed as viable cells at 4 uM incubated for 24 hrs by propidium iodide and annexin-V FITC staining based FACS analysis (reference value: 92.05 %); type: functional; details: read-out: Activity
HL-60 [9] = assay: Induction of apoptosis in human HL-60 cells assessed as necrotic cells at 2 uM incubated for 24 hrs by propidium iodide and annexin-V FITC staining based FACS analysis (reference value: 0.5 %); type: functional
HL-60 [10] = assay: Induction of apoptosis in human HL60 cells assessed as viable cells at 2 uM incubated for 24 hrs by propidium iodide and annexin-V FITC staining based FACS analysis (reference value: 92.05 %); type: functional; details: read-out: Activity
[11] = target: T1, Protein deacetylase HDAC6 (Homo sapiens, UniProt Q9UBN7); assay: Inhibition of recombinant full length C-terminal FLAG-tagged human HDAC6 expressed in baculovirus infected Sf9 cells using Boc-Lys(Ac)-AMC as substrate preincubated for 15 mins followed by substrate addition and measured after 60 mins by fluorescence based assay
T1 sequence (Q9UBN7 whole entry): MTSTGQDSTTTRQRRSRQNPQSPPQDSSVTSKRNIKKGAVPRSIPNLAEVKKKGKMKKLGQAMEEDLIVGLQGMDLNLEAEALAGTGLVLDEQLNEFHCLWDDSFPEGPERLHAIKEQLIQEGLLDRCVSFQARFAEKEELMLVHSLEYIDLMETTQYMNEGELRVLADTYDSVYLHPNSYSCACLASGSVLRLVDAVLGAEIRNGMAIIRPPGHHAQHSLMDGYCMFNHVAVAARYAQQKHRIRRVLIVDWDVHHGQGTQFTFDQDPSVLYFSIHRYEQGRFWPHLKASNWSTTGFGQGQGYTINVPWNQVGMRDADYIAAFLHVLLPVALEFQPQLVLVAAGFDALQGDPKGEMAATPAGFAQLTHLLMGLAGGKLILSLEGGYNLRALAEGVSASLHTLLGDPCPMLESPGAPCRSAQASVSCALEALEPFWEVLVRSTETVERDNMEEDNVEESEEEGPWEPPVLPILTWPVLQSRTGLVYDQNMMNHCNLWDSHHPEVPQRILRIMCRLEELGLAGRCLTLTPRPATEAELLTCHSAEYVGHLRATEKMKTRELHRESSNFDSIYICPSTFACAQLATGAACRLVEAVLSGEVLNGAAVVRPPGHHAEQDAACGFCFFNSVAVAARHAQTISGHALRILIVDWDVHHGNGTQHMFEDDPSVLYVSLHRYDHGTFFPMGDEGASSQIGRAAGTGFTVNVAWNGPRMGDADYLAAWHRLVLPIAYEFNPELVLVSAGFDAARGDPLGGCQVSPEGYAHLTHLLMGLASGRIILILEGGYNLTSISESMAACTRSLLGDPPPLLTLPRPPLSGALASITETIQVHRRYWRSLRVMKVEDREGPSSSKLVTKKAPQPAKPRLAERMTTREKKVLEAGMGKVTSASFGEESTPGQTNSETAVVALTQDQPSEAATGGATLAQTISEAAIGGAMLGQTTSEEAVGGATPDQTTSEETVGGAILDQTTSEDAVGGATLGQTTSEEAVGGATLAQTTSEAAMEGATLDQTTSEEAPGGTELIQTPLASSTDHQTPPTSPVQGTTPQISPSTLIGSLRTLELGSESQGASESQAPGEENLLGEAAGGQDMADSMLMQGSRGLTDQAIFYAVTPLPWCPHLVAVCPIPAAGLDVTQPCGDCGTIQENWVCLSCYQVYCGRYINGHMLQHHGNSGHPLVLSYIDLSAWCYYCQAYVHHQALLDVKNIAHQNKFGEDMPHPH

[12] = target: Histone deacetylase 3/Nuclear receptor corepressor 2 (HDAC3/NCoR2) (Homo sapiens, UniProt O15379); assay: Inhibition of C-terminal His-tagged recombinant human HDAC3 (1 to 428 residues)/N-terminal GST-tagged recombinant human NCoR2 (395 to 489 residues) co-expressed in baculovirus infected Sf9 cells using Boc-Lys(Ac)-AMC as substrate preincubated for 15 mins followed by substrate addition and measured after 60 mins by fluorescence based assay
Histone deacetylase 2 = Histone deacetylase 2 (Homo sapiens, UniProt Q92769); assay: Inhibition of recombinant full length C-terminal FLAG-tagged human HDAC2 expressed in baculovirus infected Sf9 cells using Boc-Lys(Ac)-AMC as substrate preincubated for 15 mins followed by substrate addition and measured after 60 mins by fluorescence based assay
Histone deacetylase 1 = Histone deacetylase 1 (Homo sapiens, UniProt Q13547); assay: Inhibition of recombinant full length C-terminal FLAG/His-tagged human HDAC1 expressed in baculovirus infected Sf9 cells using Boc-Lys(Ac)-AMC as substrate preincubated for 15 mins followed by substrate addition and measured after 60 mins by fluorescence based assay
HL-60 [13] = assay: Growth inhibition of human HL-60 cells after 72 hrs by trypan blue dye based assay; type: functional; details: for GI50: Homo sapiens, HL-60
Method in brief: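 HL-60 leukemia cells were exposed to compound for 72 h. Growth inhibition is reported as IG50 (half the growth inhibition concentration), as means plus SD of three independent experiments.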

Histone deacetylase 1, sequence (Q13547 whole entry): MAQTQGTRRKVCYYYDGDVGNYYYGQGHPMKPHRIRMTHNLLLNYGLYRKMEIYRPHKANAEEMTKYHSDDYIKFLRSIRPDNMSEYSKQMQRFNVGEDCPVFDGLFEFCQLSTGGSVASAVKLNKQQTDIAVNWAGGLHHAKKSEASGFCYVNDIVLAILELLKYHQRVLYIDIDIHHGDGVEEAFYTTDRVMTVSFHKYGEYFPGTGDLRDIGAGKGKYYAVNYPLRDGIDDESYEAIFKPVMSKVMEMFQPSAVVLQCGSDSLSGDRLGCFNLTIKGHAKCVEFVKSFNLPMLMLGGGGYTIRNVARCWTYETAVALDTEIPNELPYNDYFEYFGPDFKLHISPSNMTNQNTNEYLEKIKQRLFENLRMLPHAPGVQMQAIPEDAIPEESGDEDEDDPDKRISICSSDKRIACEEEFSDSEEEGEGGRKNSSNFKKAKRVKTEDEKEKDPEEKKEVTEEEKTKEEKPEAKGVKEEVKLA
Histone deacetylase 3/Nuclear receptor corepressor 2 (HDAC3/NCoR2), sequence (O15379 whole entry, the tested form may be a part): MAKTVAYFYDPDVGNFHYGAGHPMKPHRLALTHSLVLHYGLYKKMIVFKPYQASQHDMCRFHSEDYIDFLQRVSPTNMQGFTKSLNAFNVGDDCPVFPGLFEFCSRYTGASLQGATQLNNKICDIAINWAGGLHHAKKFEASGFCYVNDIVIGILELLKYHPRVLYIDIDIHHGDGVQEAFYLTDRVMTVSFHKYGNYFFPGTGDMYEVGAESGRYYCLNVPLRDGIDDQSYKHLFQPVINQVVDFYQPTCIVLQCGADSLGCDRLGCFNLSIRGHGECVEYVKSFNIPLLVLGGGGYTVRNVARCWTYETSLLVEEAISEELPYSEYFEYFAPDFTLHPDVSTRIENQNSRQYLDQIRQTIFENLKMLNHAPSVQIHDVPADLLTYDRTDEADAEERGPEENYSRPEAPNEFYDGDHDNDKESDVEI
Histone deacetylase 3/Nuclear receptor corepressor 2 (HDAC3/NCoR2), sequence (Q9Y618 whole entry, further chain, the tested form may be a part): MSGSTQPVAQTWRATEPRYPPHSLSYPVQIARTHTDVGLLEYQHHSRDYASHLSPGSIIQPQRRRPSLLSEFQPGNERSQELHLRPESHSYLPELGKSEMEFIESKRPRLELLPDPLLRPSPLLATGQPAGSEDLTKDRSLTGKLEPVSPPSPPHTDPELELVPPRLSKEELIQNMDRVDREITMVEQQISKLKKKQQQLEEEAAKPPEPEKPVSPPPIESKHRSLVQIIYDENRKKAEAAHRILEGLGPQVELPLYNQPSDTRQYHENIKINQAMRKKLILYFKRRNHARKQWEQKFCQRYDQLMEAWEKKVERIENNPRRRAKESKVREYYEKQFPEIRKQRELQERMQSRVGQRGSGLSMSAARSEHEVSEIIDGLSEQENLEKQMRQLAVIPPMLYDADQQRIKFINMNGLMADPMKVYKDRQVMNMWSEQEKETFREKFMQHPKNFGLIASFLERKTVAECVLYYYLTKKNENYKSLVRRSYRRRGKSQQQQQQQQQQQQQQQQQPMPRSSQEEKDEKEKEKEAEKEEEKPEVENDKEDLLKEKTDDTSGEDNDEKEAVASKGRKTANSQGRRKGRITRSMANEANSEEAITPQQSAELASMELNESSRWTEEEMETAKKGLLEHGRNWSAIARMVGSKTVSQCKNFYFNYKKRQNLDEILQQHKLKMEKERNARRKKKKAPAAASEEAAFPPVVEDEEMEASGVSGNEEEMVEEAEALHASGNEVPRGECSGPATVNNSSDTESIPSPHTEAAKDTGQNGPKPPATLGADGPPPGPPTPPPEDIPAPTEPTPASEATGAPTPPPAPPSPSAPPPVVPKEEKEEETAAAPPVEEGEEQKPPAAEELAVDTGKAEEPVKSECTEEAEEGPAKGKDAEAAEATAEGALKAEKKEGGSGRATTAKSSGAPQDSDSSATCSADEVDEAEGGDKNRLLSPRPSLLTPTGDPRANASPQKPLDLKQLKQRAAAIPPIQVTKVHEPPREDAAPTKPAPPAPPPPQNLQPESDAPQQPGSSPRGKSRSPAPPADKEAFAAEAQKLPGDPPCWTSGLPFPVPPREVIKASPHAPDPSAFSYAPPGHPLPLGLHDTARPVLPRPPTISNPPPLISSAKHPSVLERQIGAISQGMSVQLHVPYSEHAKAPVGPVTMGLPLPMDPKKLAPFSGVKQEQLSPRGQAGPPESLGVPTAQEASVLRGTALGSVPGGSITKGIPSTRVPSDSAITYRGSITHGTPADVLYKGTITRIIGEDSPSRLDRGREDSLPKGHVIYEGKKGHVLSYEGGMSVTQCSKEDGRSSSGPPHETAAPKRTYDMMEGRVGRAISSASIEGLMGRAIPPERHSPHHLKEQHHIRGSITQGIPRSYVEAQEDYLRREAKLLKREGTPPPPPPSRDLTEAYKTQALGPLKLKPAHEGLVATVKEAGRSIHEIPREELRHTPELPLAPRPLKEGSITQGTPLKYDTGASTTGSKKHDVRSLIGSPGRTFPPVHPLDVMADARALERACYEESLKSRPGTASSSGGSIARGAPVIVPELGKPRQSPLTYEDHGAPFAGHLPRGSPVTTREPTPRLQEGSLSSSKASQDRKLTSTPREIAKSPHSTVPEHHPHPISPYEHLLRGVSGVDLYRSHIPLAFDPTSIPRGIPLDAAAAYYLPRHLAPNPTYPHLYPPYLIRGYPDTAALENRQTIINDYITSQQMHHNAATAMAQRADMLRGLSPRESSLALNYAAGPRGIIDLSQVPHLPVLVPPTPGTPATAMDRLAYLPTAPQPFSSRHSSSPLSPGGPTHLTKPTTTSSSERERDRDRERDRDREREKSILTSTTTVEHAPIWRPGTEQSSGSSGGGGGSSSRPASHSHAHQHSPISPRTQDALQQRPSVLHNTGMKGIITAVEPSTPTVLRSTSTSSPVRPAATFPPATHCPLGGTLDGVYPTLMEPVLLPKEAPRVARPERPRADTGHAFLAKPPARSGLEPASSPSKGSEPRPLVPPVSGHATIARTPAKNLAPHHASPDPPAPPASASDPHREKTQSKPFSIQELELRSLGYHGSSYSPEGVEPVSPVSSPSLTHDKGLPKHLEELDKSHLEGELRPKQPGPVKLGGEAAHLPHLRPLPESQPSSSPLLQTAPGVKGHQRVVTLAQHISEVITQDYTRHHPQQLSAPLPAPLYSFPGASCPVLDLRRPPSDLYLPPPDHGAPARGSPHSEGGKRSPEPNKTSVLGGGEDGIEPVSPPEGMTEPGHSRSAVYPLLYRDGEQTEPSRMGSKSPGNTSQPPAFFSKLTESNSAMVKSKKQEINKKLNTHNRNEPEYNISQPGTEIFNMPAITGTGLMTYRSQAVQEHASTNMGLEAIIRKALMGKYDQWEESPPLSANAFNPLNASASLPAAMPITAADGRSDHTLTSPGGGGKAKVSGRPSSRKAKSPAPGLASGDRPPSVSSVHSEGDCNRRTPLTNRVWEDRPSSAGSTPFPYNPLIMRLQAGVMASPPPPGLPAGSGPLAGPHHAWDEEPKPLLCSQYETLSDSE
Histone deacetylase 2, sequence (Q92769 whole entry): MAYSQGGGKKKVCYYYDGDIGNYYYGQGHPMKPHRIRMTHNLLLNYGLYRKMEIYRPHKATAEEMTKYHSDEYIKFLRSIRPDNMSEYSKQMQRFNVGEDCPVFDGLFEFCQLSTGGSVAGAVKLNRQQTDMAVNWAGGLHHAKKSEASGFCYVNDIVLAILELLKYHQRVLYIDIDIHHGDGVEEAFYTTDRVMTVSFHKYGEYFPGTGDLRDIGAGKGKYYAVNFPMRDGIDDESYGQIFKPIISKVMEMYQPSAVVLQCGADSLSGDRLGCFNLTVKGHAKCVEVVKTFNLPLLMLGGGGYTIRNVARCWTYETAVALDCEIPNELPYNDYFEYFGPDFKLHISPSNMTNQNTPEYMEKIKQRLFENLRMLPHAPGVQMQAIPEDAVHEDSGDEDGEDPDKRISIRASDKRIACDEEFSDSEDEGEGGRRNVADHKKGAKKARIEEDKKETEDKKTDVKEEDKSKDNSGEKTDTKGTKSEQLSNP
Histone deacetylase 3 (Homo sapiens), sequence (O15379 whole entry): as the sequence (O15379 whole entry, the tested form may be a part) above

Row | SMILES | inhibition [1] | Activity [2] [g] | Activity [3] [g] | Activity [4] [%] | Activity [5] [g] | IG50 [6] [µM] | IG50 (HCT-116) [µM] | IG50 (A549) [µM] | IG50 (MCF7) [µM] | Activity (HL-60 [7]) [%] | viability at 4 µM (HL-60 [8]) [%] | Activity (HL-60 [9]) [%] | viability at 2 µM (HL-60 [10]) [%] | IC50 [11] [nM] | IC50 [12] [nM] | IC50 (Histone deacetylase 2) [nM] | IC50 (Histone deacetylase 1) [nM] | GI50 (HL-60 [13]) [nM] | IG50 (HL-60 [13]) [µM]
1 | O=C(NCCSSCCNC(=O)/C(Cc1ccc(O)c(Br)c1)=N/O)/C(Cc1ccc(O)c(Br)c1)=N/O [PSAMMAPLIN A] | Active | 18.4 | 18.2 | 66.04 | 0.34 | 2.64 | 2.3 | 2.9 | 4.14 | 26.7 | 66.2 | 3.9 | 67.1 | 311 | 12.4 | 33 | 8 | 370 | –
2 | O=C(NCCS)/C(Cc1ccc(O)c(Br)c1)=N/O | Active | 18.3 | 18.5 | 55.99 | 0.48 | 3.9 | 5.9 | 10.7 | 17 | 4.7 | 93.3 | 0.3 | 93.6 | 960 | 120 | 210 | 52 | 680 | –
3 | O=C(CCNC(=O)/C(Cc1ccc(O)c(Br)c1)=N/O)NO | – | 18.4 | 18.9 | 54.68 | 0.45 | 5 | 0.9 | 1.1 | 1.09 | – | – | – | – | 96 | 20 | 33 | 18 | – | 0.57
